Results: ChEMBL document CHEMBL1799942, “Design, synthesis and antifungal activities of novel 1,2,4-triazole derivatives” (2011)
In brackets after ≈: the same amount, converted by molar mass.

Legend:
Assay type in all cases: functional
Candida albicans = assay: Antifungal activity against Candida albicans ATCC Y0109 after 24 hrs by micro-broth dilution method; details: ATCC Y0109, 24 h
How it was run: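 Micro-broth dilution per NCCLS M27-A2 on the quality-control standard strain ATCC Y0109, included in each assay. Compounds were dissolved in DMSO, serially diluted in growth medium, inoculated and incubated at 35 °C, with growth read at 24 h. MIC80 is the first well showing roughly 80% growth reduction versus the drug-free well.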

Candida parapsilosis = assay: Antifungal activity against Candida parapsilosis ATCC 0306392 by micro-broth dilution method; details: Lodderomyces parapsilosis
How it was run: (§1)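 Micro-broth dilution per NCCLS M27-A2. The C. parapsilosis strain is the ATCC 0306392 quality-control standard tested in each assay; the C. tropicalis strain is a clinical isolate. Compounds were in DMSO, serially diluted in growth medium, inoculated and incubated at 35 °C. MIC80 is the first well with about 80% growth reduction relative to the drug-free well.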

Aspergillus fumigatus = assay: Antifungal activity against Aspergillus fumigatus after 7 days by micro-broth dilution method; details: 168 h
How it was run: (§2)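 Broth microdilution following the NCCLS yeast reference method (M27-A2), run on clinical isolates of filamentous fungi. Compounds were dissolved in DMSO, serially diluted in growth medium, inoculated and incubated at 35 °C. Growth was read at 7 days. MIC80 is the first well with about 80% less growth than the drug-free well.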

Cryptococcus neoformans = assay: Antifungal activity against Cryptococcus neoformans ATCC BLS108 after 72 hrs by micro-broth dilution method; details: ATCC BLS108, 72 h
How it was run: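 NCCLS M27-A2 microdilution on the ATCC BLS108 quality-control strain, tested in every assay. Compounds were taken up in DMSO, serially diluted in growth medium, inoculated and incubated at 35 °C. Growth was scored at 72 h. MIC80 is the first well with about 80% lower growth than the drug-free control well.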

[1] = Antifungal activity against Fonsecaea compacta by micro-broth dilution method; how it was run: as §2
Trichophyton rubrum = assay: Antifungal activity against Trichophyton rubrum after 7 days by micro-broth dilution method; details: 168 h; how it was run: as §2
Nannizzia gypsea = assay: Antifungal activity against Microsporum gypseum after 7 days by micro-broth dilution method; details: 168 h; how it was run: as §2
Candida tropicalis = assay: Antifungal activity against Candida tropicalis by micro-broth dilution method; how it was run: as §1

Row | Compound | MIC80 (Candida albicans) | MIC80 (Candida parapsilosis) | MIC80 (Aspergillus fumigatus) | MIC80 (Cryptococcus neoformans) | MIC80 [1] | MIC80 (Trichophyton rubrum) | MIC80 (Nannizzia gypsea) | MIC80 (Candida tropicalis)
1 | O=C(Nc1ccc(N2CCN(CC(O)(Cn3cncn3)c3ccc(F)cc3F)CC2)c(F)c1)C(F)(F)Cl (racemic) | 64 µg/mL (≈ 117 µM) | 0.0039 µg/mL (≈ 0.00716 µM) | 1 µg/mL (≈ 1.84 µM) | 0.0156 µg/mL (≈ 0.0286 µM) | 0.0156 µg/mL (≈ 0.0286 µM) | 0.0039 µg/mL (≈ 0.00716 µM) | 0.0039 µg/mL (≈ 0.00716 µM) | 0.0039 µg/mL (≈ 0.00716 µM)
2 | O=C(Nc1ccc(N2CCN(CC(O)(Cn3cncn3)c3ccc(F)cc3F)CC2)c(F)c1)C(F)(F)F (racemic) | 0.0156 µg/mL (≈ 0.0295 µM) | 0.0039 µg/mL (≈ 0.00738 µM) | 1 µg/mL (≈ 1.89 µM) | 0.0625 µg/mL (≈ 0.118 µM) | 0.25 µg/mL (≈ 0.473 µM) | 0.0156 µg/mL (≈ 0.0295 µM) | > 64 µg/mL | 0.0039 µg/mL (≈ 0.00738 µM)
3 | CCC(=O)Nc1ccc(N2CCN(CC(O)(Cn3cncn3)c3ccc(F)cc3F)CC2)c(F)c1 (racemic) | 0.0625 µg/mL (≈ 0.128 µM) | 0.0625 µg/mL (≈ 0.128 µM) | 4 µg/mL (≈ 8.19 µM) | 1 µg/mL (≈ 2.05 µM) | 1 µg/mL (≈ 2.05 µM) | 0.0625 µg/mL (≈ 0.128 µM) | 0.25 µg/mL (≈ 0.512 µM) | 0.0625 µg/mL (≈ 0.128 µM)
4 | CCCC(=O)Nc1ccc(N2CCN(CC(O)(Cn3cncn3)c3ccc(F)cc3F)CC2)c(F)c1 (racemic) | 0.0156 µg/mL (≈ 0.031 µM) | 0.0156 µg/mL (≈ 0.031 µM) | 1 µg/mL (≈ 1.99 µM) | 0.25 µg/mL (≈ 0.497 µM) | 0.25 µg/mL (≈ 0.497 µM) | 0.0156 µg/mL (≈ 0.031 µM) | 0.0156 µg/mL (≈ 0.031 µM) | 0.0156 µg/mL (≈ 0.031 µM)
5 | CC(C)C(=O)Nc1ccc(N2CCN(CC(O)(Cn3cncn3)c3ccc(F)cc3F)CC2)c(F)c1 (racemic) | 0.0625 µg/mL (≈ 0.124 µM) | 0.25 µg/mL (≈ 0.497 µM) | > 64 µg/mL | 16 µg/mL (≈ 31.8 µM) | 1 µg/mL (≈ 1.99 µM) | 0.0625 µg/mL (≈ 0.124 µM) | 0.0625 µg/mL (≈ 0.124 µM) | 4 µg/mL (≈ 7.96 µM)
6 | CCCCC(=O)Nc1ccc(N2CCN(CC(O)(Cn3cncn3)c3ccc(F)cc3F)CC2)c(F)c1 (racemic) | 0.0156 µg/mL (≈ 0.0302 µM) | 0.25 µg/mL (≈ 0.484 µM) | 1 µg/mL (≈ 1.94 µM) | 1 µg/mL (≈ 1.94 µM) | 1 µg/mL (≈ 1.94 µM) | 0.25 µg/mL (≈ 0.484 µM) | 0.25 µg/mL (≈ 0.484 µM) | 0.25 µg/mL (≈ 0.484 µM)
7 | CC(C)(C)C(=O)Nc1ccc(N2CCN(CC(O)(Cn3cncn3)c3ccc(F)cc3F)CC2)c(F)c1 (racemic) | 0.0156 µg/mL (≈ 0.0302 µM) | 0.0156 µg/mL (≈ 0.0302 µM) | 64 µg/mL (≈ 124 µM) | 0.25 µg/mL (≈ 0.484 µM) | 0.0625 µg/mL (≈ 0.121 µM) | 0.0156 µg/mL (≈ 0.0302 µM) | 0.0156 µg/mL (≈ 0.0302 µM) | 0.0156 µg/mL (≈ 0.0302 µM)
8 | CCCCCC(=O)Nc1ccc(N2CCN(CC(O)(Cn3cncn3)c3ccc(F)cc3F)CC2)c(F)c1 (racemic) | 0.0039 µg/mL (≈ 0.00735 µM) | 0.25 µg/mL (≈ 0.471 µM) | 1 µg/mL (≈ 1.88 µM) | 0.0625 µg/mL (≈ 0.118 µM) | 0.25 µg/mL (≈ 0.471 µM) | 0.0156 µg/mL (≈ 0.0294 µM) | 0.25 µg/mL (≈ 0.471 µM) | 0.0625 µg/mL (≈ 0.118 µM)
9 | CCCCCCC(=O)Nc1ccc(N2CCN(CC(O)(Cn3cncn3)c3ccc(F)cc3F)CC2)c(F)c1 (racemic) | 0.00097 µg/mL (≈ 0.00178 µM) | 0.0625 µg/mL (≈ 0.115 µM) | 1 µg/mL (≈ 1.84 µM) | 0.0625 µg/mL (≈ 0.115 µM) | 0.25 µg/mL (≈ 0.459 µM) | 0.0156 µg/mL (≈ 0.0286 µM) | 0.0625 µg/mL (≈ 0.115 µM) | 0.0625 µg/mL (≈ 0.115 µM)
10 | CCCCCCCC(=O)Nc1ccc(N2CCN(CC(O)(Cn3cncn3)c3ccc(F)cc3F)CC2)c(F)c1 (racemic) | 0.0625 µg/mL (≈ 0.112 µM) | 0.0625 µg/mL (≈ 0.112 µM) | 1 µg/mL (≈ 1.79 µM) | 0.25 µg/mL (≈ 0.448 µM) | 0.25 µg/mL (≈ 0.448 µM) | 0.0039 µg/mL (≈ 0.00698 µM) | 0.0625 µg/mL (≈ 0.112 µM) | 0.0625 µg/mL (≈ 0.112 µM)
11 | O=C(Cc1ccccc1)Nc1ccc(N2CCN(CC(O)(Cn3cncn3)c3ccc(F)cc3F)CC2)c(F)c1 (racemic) | 0.0156 µg/mL (≈ 0.0283 µM) | 0.0625 µg/mL (≈ 0.114 µM) | 64 µg/mL (≈ 116 µM) | 1 µg/mL (≈ 1.82 µM) | 0.0625 µg/mL (≈ 0.114 µM) | 0.0039 µg/mL (≈ 0.00708 µM) | 0.0156 µg/mL (≈ 0.0283 µM) | 0.0625 µg/mL (≈ 0.114 µM)
12 | CCCCCCCC(=O)Nc1ccc(N2CCN(CC(O)(Cn3cncn3)c3ccc(F)cc3F)CC2)cc1 (racemic) | 0.0156 µg/mL (≈ 0.0289 µM) | 0.0625 µg/mL (≈ 0.116 µM) | 1 µg/mL (≈ 1.85 µM) | 0.0625 µg/mL (≈ 0.116 µM) | 1 µg/mL (≈ 1.85 µM) | 0.0625 µg/mL (≈ 0.116 µM) | 0.0156 µg/mL (≈ 0.0289 µM) | 0.0625 µg/mL (≈ 0.116 µM)
13 | CCCCCCCCCC(=O)Nc1ccc(N2CCN(CC(O)(Cn3cncn3)c3ccc(F)cc3F)CC2)cc1 (racemic) | 0.0156 µg/mL (≈ 0.0274 µM) | 1 µg/mL (≈ 1.76 µM) | 1 µg/mL (≈ 1.76 µM) | 0.0625 µg/mL (≈ 0.11 µM) | 1 µg/mL (≈ 1.76 µM) | 0.0625 µg/mL (≈ 0.11 µM) | 0.0156 µg/mL (≈ 0.0274 µM) | 0.25 µg/mL (≈ 0.44 µM)
14 | CCCCCCCCCCCC(=O)Nc1ccc(N2CCN(CC(O)(Cn3cncn3)c3ccc(F)cc3F)CC2)cc1 (racemic) | 0.0625 µg/mL (≈ 0.105 µM) | 0.25 µg/mL (≈ 0.419 µM) | 1 µg/mL (≈ 1.68 µM) | 0.0625 µg/mL (≈ 0.105 µM) | 0.25 µg/mL (≈ 0.419 µM) | 0.0625 µg/mL (≈ 0.105 µM) | 0.0156 µg/mL (≈ 0.0261 µM) | 1 µg/mL (≈ 1.68 µM)
15 | CCCCCCCCCCCCCCCC(=O)Nc1ccc(N2CCN(CC(O)(Cn3cncn3)c3ccc(F)cc3F)CC2)cc1 (racemic) | 0.25 µg/mL (≈ 0.383 µM) | 1 µg/mL (≈ 1.53 µM) | > 64 µg/mL | 16 µg/mL (≈ 24.5 µM) | 4 µg/mL (≈ 6.13 µM) | 0.25 µg/mL (≈ 0.383 µM) | 0.25 µg/mL (≈ 0.383 µM) | 1 µg/mL (≈ 1.53 µM)
16 | CC(=O)Nc1ccc(N2CCN(CC(O)(Cn3cncn3)c3ccc(F)cc3F)CC2)c(F)c1 (racemic) | 0.0625 µg/mL (≈ 0.132 µM) | 0.0625 µg/mL (≈ 0.132 µM) | 4 µg/mL (≈ 8.43 µM) | 1 µg/mL (≈ 2.11 µM) | 0.25 µg/mL (≈ 0.527 µM) | 0.25 µg/mL (≈ 0.527 µM) | 1 µg/mL (≈ 2.11 µM) | 0.0625 µg/mL (≈ 0.132 µM)
17 | O=C(CCl)Nc1ccc(N2CCN(CC(O)(Cn3cncn3)c3ccc(F)cc3F)CC2)c(F)c1 (racemic) | 0.0039 µg/mL (≈ 0.00766 µM) | 0.0156 µg/mL (≈ 0.0307 µM) | 1 µg/mL (≈ 1.96 µM) | 0.0625 µg/mL (≈ 0.123 µM) | 0.0625 µg/mL (≈ 0.123 µM) | 0.0625 µg/mL (≈ 0.123 µM) | 0.0156 µg/mL (≈ 0.0307 µM) | 0.0156 µg/mL (≈ 0.0307 µM)
18 | C[C@@H]1[C@H](O)[C@@H](C)/C=C/C=C/C=C/C=C/C=C/C=C/C=C/[C@H](O[C@@H]2O[C@H](C)[C@@H](O)[C@H](N)[C@@H]2O)C[C@@H]2O[C@](O)(C[C@@H](O)C[C@@H](O)[C@H](O)CC[C@@H](O)C[C@@H](O)CC(=O)O[C@H]1C)C[C@H](O)[C@H]2C(=O)O [AMPHOTERICIN B] | 1 µg/mL (≈ 1.08 µM) | 0.0156 µg/mL (≈ 0.0169 µM) | 4 µg/mL (≈ 4.33 µM) | 1 µg/mL (≈ 1.08 µM) | 16 µg/mL (≈ 17.3 µM) | 1 µg/mL (≈ 1.08 µM) | 0.0039 µg/mL (≈ 0.00422 µM) | 0.0625 µg/mL (≈ 0.0676 µM)
19 | OC(Cn1cncn1)(Cn1cncn1)c1ccc(F)cc1F [FLUCONAZOLE] | 4 µg/mL (≈ 13.1 µM) | 1 µg/mL (≈ 3.27 µM) | 64 µg/mL (≈ 209 µM) | 1 µg/mL (≈ 3.27 µM) | 16 µg/mL (≈ 52.2 µM) | 0.25 µg/mL (≈ 0.816 µM) | 0.25 µg/mL (≈ 0.816 µM) | 1 µg/mL (≈ 3.27 µM)
20 | CCC(C)n1ncn(-c2ccc(N3CCN(c4ccc(OCC5COC(Cn6cncn6)(c6ccc(Cl)cc6Cl)O5)cc4)CC3)cc2)c1=O (stereo not drawn) [ITRACONAZOLE] | 1 µg/mL (≈ 1.42 µM) | 0.25 µg/mL (≈ 0.354 µM) | 1 µg/mL (≈ 1.42 µM) | 1 µg/mL (≈ 1.42 µM) | 0.25 µg/mL (≈ 0.354 µM) | 0.0156 µg/mL (≈ 0.0221 µM) | 0.0156 µg/mL (≈ 0.0221 µM) | 0.25 µg/mL (≈ 0.354 µM)
21 | CC(=O)N1CCN(c2ccc(OCC3COC(Cn4ccnc4)(c4ccc(Cl)cc4Cl)O3)cc2)CC1 (stereo not drawn) [KETOCONAZOLE] | 0.0625 µg/mL (≈ 0.118 µM) | 0.0625 µg/mL (≈ 0.118 µM) | 1 µg/mL (≈ 1.88 µM) | 0.0625 µg/mL (≈ 0.118 µM) | 0.0625 µg/mL (≈ 0.118 µM) | 0.0625 µg/mL (≈ 0.118 µM) | 0.0039 µg/mL (≈ 0.00734 µM) | 0.0625 µg/mL (≈ 0.118 µM)
